This note sets out measurements from PubChem BioAssay.

A number with no mark means an inactive call.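 Rule for the calls: active = growth inhibition above 25% in both replicates, a cutoff set 3 SD above the mean; inconclusive = above 25% in only one replicate; inactive = the rest.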

A short description of the test: S. cerevisiae growth inhibition in permissive medium (OD615), pilot counter-assay for S. cerevisiae lifespan shortening project, permissive growth control (AID 705). Particulars: OD615, 24 h, at 10 µM, stronger effect = higher value. The essentials: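 Material: engineered DeaD yeast; compound dosing: one dose 10 µM, DMSO 0.25% final; measure: yeast growth inhibition indicated by reduced 24 h OD615; detection: OD615 turbidity read; incubation: cells pre-grown 4 h, then 24 h compound exposure, 30 °C humidified; medium: permissive synthetic complete medium with raffinose and galactose carbon sources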
Regarding `CCCC(=O)Nc1nc2c(OC)ccc(OC)c2s1`, the growth inhibition was -7.39%.

In the case of `COc1ccc(N(CC(=O)NCc2ccccc2OC)S(=O)(=O)c2c(C)nn(C)c2C)cc1`, the growth inhibition was -12.2%. Under `O=C(c1ccc(CS(=O)(=O)c2ccc(Br)cc2)o1)N1CCN(c2ncccn2)CC1` stands -4.05%; under `COc1ccc(C2C(C(=O)Nc3cc(C)on3)c3ccccc3C(=O)N2C)cc1OC` (stereo not given), -4.48%; under `O=C(O)CC1Sc2ccccc2NC1=O` (stereo not given), -7.26%.

Take `C=CCNc1nc2c(c(=O)[nH]c(=O)n2C)n1Cc1cccc(C)c1`: the growth inhibition was 2.89%. The value for `CCOC(=O)C1=C(C)S/C(=C\N(C)C)C1=O` was -8.63%. Under `COc1cccc(NC(=O)CSc2ncnc3c2oc2ccccc23)c1` stands -12.8%; under `CCCCCCNC(=O)C(C(=O)OCC)C1CCCCC1` (stereo not given), -4.1%. The value for `COc1ccc(-c2cc3ccccc3n2CC(O)CN2CCN(CCO)CC2)cc1` (stereo not given) was -6.33%; that for `CC(=O)c1c(Nc2ccc3c(c2)OCCO3)oc(C)cc1=O` was -21.9%. As for `COc1ccc(-c2noc(CN3CCN(c4ccccc4)CC3)n2)cc1`, the growth inhibition is -12.7%. Take `O=C1CSC(=S)N1Cc1cccnc1`: the growth inhibition is -15.3%. The value for `COc1ccc(NC(=O)C2CCCN2S(=O)(=O)c2ccc(F)cc2)cc1` (stereo not given) was -11.8%; that for `CCCCCCn1c(CN2CCN(CCO)CC2)nc2c1c(=O)n(C)c(=O)n2C` was -6.85%; that for `Cc1nn(-c2ccccc2)c2sc(C(=O)n3cccn3)cc12` was -10.7%. Under `Cc1cc(NC(=O)CSc2ccc3nnc(-c4ccccn4)n3n2)no1` stands -3.09%.

Take `COc1cccc(C2CC(c3ccc(Cl)cc3)n3nc(N)nc3N2)c1` (stereo not given): the growth inhibition is -3.76%. Under `CC(=O)c1c(C)oc(C)c1CSCc1ccc(C(=O)O)o1` stands -4.54%; under `CC(=O)Nc1ccc(S(=O)(=O)c2ccc(N)cc2)cc1N`, -3.35%; under `COC(=O)C1C2C=CC3(CN(C(C)C)C(=O)C13)O2` (stereo not given), -11.7%. The value for `CC(c1ccc(Br)cc1)N1CC23C=CC(O2)C(C(=O)O)C3C1=O` (stereo not given) was 0.305%; that for `CC(C)C(NS(=O)(=O)c1ccc2c3c(cccc13)C(=O)N2)C(=O)O` (stereo not given) was -4.62%. With `CC1=C(C(=O)OCc2ccc3c(c2)OCO3)C(c2ccc(Cl)cc2)NC(=O)N1` (stereo not given), the growth inhibition is -4.12%. The value for `CCOc1ccc2[nH]c(C)c(CN3CCOCC3)c(=O)c2c1` was 0.82%; that for `CC(NC(=O)CSc1ncnc2nc[nH]c12)c1ccccc1` (stereo not given) was -15.5%; that for `CCOc1ccc(N=Cc2c(O)cc(C)oc2=O)cc1` was -1.27%. The value for `O=C(OCN1C(=O)c2ccccc2C1=O)c1ccco1` was -3.8%; that for `O=C(Nc1cccnc1)c1cc(-c2ccc(Br)cc2)on1` was -9.68%; that for `CN1CCN(c2ccccc2NC(=O)C(Cc2ccccc2)n2cccc2)CC1` (stereo not given) was -7.49%. On to `COc1ccc(NC(=O)C2CCN(S(=O)(=O)c3cccc4cccnc34)CC2)cc1OC`, for which the growth inhibition was -4.2%. In the case of `CCn1cc(C(=O)NCCCN2CCC(C)CC2)c2cc(OC)c(OC)cc2c1=O`, the growth inhibition was -7.74%. Turning to `COc1ccccc1NC(=O)C1C2C=CC3(CN(Cc4cccnc4)C(=O)C13)O2` (stereo not given), the growth inhibition was 6%. Under `O=C(N1CCOCC1)N1CCN(c2ccccc2F)CC1` stands -0.135%; under `CCCc1cc(=O)oc2cc3occ(C)c3cc12`, -10.3%.

Turning to `COc1ccccc1N1CCN(c2cc(=O)n(-c3ccc(Cl)cc3)c(=O)[nH]2)CC1`, the growth inhibition was -5.8%.

In the case of `COc1ccc(OC)c(S(=O)(=O)NCc2cn3c(C)csc3n2)c1`, the growth inhibition is -10.1%.

In the case of `CCOc1ccc(OCC)c(S(=O)(=O)NCc2ccc3c(c2)OCO3)c1`, the growth inhibition is -9.29%.

`COc1cccc(C2NC(CCSC)(C(=O)O)C3C(=O)N(C(C)C)C(=O)C23)c1O` (stereo not given): the growth inhibition was -1.2%. Turning to `Cn1c(NC(=O)c2cc(Cl)ccc2Cl)cc(=O)n(C)c1=O`, the growth inhibition is 4.47%.
